Reference: ChEMBL document CHEMBL2057126, “Discovery of new inhibitors of Cdc25B dual specificity phosphatases by structure-based virtual screening” (J Med Chem, 2012)
pIC50, pKi: −log10 of the molar value. Activity calls are given as the source filed them. No cut-off for these calls is given here.

Tests used:
[1] = target: T1, M-phase inducer phosphatase 2 (Homo sapiens, UniProt P30305); assay: Inhibition of recombinant phosphatase activity of Cdc25B catalytic domain expressed in Escherichia coli BL21(DE3) using OMFP as substrate by spectrofluorimetric analysis
T1 sequence (P30305 whole entry): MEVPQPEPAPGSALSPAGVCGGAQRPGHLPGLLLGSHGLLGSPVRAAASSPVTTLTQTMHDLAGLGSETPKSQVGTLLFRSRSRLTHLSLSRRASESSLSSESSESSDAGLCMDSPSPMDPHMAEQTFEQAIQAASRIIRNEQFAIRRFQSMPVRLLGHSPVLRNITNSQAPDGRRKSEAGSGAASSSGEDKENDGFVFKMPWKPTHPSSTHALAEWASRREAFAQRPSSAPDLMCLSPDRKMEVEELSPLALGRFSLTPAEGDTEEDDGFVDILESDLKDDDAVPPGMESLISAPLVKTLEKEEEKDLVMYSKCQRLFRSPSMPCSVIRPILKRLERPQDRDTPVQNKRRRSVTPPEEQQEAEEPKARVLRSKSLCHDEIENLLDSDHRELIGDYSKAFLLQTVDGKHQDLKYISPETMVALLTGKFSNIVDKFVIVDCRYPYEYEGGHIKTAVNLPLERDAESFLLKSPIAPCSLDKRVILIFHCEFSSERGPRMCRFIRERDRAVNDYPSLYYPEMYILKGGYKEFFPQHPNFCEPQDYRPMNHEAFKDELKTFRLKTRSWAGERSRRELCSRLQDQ

[2] = target: T2, M-phase inducer phosphatase 2 (Homo sapiens) (UniProt P30305); assay: Reversible inhibition of recombinant phosphatase activity of Cdc25B catalytic domain expressed in Escherichia coli BL21(DE3) assessed as residual activity of enzyme measured after 10 fold dilution at 50 uM preincubated for 20 mins
T2 sequence (whole entry): T1 sequence (P30305 whole entry)
Outline: (§1)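 Dilution test: Cdc25B pretreated with inhibitor for up to 20 min, mixture diluted 10-fold, and residual phosphatase activity measured to judge reversible versus irreversible inhibition.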

[3] = target: T2, M-phase inducer phosphatase 2 (Homo sapiens); assay: Inhibition of recombinant phosphatase activity of Cdc25B catalytic domain expressed in Escherichia coli BL21(DE3) using OMFP as substrate at 50 uM by spectrofluorimetric analysis
Outline: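 Single-point screen: percent inhibition of Cdc25B phosphatase activity (OMFP hydrolysis) measured with inhibitor at 50 μM.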

[4] = target: T3, M-phase inducer phosphatase 3 (Homo sapiens) (UniProt P30307); assay: Inhibition of recombinant phosphatase activity of Cdc25C catalytic domain expressed in Escherichia coli BL21(DE3) using OMFP as substrate at 100 uM after 15 mins by fluorimetric assay
T3 sequence (whole entry): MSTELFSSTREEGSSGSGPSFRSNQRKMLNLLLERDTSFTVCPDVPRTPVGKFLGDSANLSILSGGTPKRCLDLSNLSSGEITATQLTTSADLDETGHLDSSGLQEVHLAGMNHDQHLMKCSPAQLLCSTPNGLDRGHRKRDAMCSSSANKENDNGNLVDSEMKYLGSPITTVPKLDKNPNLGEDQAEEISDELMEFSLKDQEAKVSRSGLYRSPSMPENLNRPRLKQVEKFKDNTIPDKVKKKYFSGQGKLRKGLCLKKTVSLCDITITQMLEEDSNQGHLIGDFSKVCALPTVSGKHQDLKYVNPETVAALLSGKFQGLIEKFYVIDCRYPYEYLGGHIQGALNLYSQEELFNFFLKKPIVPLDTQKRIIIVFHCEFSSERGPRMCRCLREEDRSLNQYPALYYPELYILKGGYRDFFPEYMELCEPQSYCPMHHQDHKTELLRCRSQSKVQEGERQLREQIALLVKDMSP

[5] = target: T2, M-phase inducer phosphatase 2 (Homo sapiens); assay: Inhibition of recombinant phosphatase activity of Cdc25B catalytic domain expressed in Escherichia coli BL21(DE3) using OMFP as substrate at 100 uM after 15 mins by fluorimetric assay
[6] = target: T4, M-phase inducer phosphatase 1 (Homo sapiens) (UniProt P30304); assay: Inhibition of recombinant phosphatase activity of Cdc25A catalytic domain expressed in Escherichia coli BL21(DE3) using OMFP as substrate at 100 uM after 15 mins by fluorimetric assay
T4 sequence (whole entry): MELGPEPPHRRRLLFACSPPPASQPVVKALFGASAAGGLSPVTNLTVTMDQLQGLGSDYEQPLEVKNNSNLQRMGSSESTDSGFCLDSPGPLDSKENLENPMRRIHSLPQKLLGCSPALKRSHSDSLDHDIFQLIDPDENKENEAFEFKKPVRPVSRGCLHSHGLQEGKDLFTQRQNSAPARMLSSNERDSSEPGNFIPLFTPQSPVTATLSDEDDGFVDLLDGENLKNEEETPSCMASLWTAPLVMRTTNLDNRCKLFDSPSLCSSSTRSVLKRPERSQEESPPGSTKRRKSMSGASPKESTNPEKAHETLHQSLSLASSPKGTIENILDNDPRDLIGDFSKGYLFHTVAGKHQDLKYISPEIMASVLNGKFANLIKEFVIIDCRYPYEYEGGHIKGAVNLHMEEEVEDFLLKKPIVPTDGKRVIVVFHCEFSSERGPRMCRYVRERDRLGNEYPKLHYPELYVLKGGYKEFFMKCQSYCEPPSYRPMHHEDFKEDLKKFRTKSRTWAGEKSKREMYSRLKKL

[7] = target: T2, M-phase inducer phosphatase 2 (Homo sapiens); assay: Reversible inhibition of recombinant phosphatase activity of Cdc25B catalytic domain expressed in Escherichia coli BL21(DE3) assessed as residual activity of enzyme measured after 10 fold dilution at 100 uM preincubated for 20 mins
[8] = target: T2, M-phase inducer phosphatase 2 (Homo sapiens); assay: Irreversible inhibition of recombinant phosphatase activity of Cdc25B catalytic domain expressed in Escherichia coli BL21(DE3) assessed as residual activity of enzyme measured after 10 fold dilution at 50 uM preincubated for 20 mins; outline: as §1
[9] = target: T1, M-phase inducer phosphatase 2; assay: Competitive inhibition of recombinant phosphatase activity of Cdc25B catalytic domain expressed in Escherichia coli BL21(DE3) using OMFP as substrate by Lineweaver-Burk plot analysis
[10] = target: T5, M-phase inducer phosphatase 1 (Homo sapiens, UniProt P30304); assay: Inhibition of recombinant phosphatase activity of Cdc25A catalytic domain expressed in Escherichia coli BL21(DE3) using OMFP as substrate by spectrofluorimetric analysis
T5 sequence (P30304 whole entry): T4 sequence (whole entry)
Outline: (§2)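 Purified recombinant Cdc25A catalytic domain; phosphatase activity measured as OMFP hydrolysis versus inhibitor concentration to derive IC50, with Ki calculated from kinetic measurements. Results are averages ± SD of three determinations.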

[11] = target: T5, M-phase inducer phosphatase 1; assay: Inhibition of recombinant phosphatase activity of Cdc25A catalytic domain expressed in Escherichia coli BL21(DE3) using OMFP as substrate by Lineweaver-Burk plot analysis; outline: as §2
[12] = target: T2, M-phase inducer phosphatase 2 (Homo sapiens); assay: Reversible inhibition of recombinant phosphatase activity of Cdc25B catalytic domain expressed in Escherichia coli BL21(DE3) assessed as residual activity of enzyme measured after 10 fold dilution at 100 uM preincubated for 20 mins
Outline: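 Cdc25B (0.5 μg) preincubated 20 min at room temperature with 100 μM inhibitor or DMSO vehicle, then diluted 10-fold. Residual phosphatase activity was read after adding OMFP substrate and expressed as percent of the untreated control. Mean ± SD of three determinations.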

Row | SMILES | inhibition [3] [%] | inhibition [4] [%] | inhibition [5] [%] | inhibition [6] [%] | further results
1 | O=C(O)c1ccccc1C(=O)c1ccc(-c2ccccc2)cc1 | 54 |  |  |  | pIC50 [1]: 4.64; inhibition [2]: Active
2 | Sc1ccc2ccccc2c1CNCc1ccccc1 |  | 53 | 60 | 35 | 
3 | O=C(O)c1cccc(Nc2ccccc2C(=O)O)c1 | 18 |  |  |  | 
4 | Cn1c(COc2ccccc2C(=O)O)nc2ccccc21 |  | 35 | 43 | 10 | inhibition [7]: Active
5 | O=C1C=C(Nc2cccc(C(=O)O)c2)c2ccccc2C1=O | 85 |  |  |  | inhibition [8]: Active; pIC50 [1]: 5.38
6 | CN(CCC(=O)O)C1=Nc2ccc(Cl)cc2C(c2ccccc2)=[N+]([O-])C1 |  | 48 | 43 | 28 | inhibition [7]: Active
7 | CC(C)(Oc1ccc(-c2cccc3ccccc23)cc1)C(=O)O |  | 50 | 40 | 47 | inhibition [7]: Active
8 | O=C(O)c1ccc(C(=O)c2ccccc2C(=O)O)cc1 | 12 |  |  |  | 
9 | O=C(O)c1ccccc1C(=O)CCC(=O)c1ccccc1C(=O)O | 20 |  |  |  | 
10 | O=C(C(=O)c1ccc(O)c(O)c1)c1ccc(O)c(O)c1 | 22 |  |  |  | 
11 | O=C(O)c1cc(C(=O)C(=O)c2cc(C(=O)O)c(O)c3ccccc23)c2ccccc2c1O | 26 |  |  |  | 
12 | O=C(O)c1ccccc1-c1ccccc1C(=O)Nc1ccc2c(c1)nc(O)c1ccccc12 |  | 48 | 45 | 66 | inhibition [7]: Active
13 | CNc1ccc(C(=O)c2ccccc2C(=O)O)cc1[N+](=O)[O-] | 65 |  |  |  | pIC50 [1]: 5.10; inhibition [2]: Active
14 | NS(=O)(=O)c1cc2c(cc1Cl)N=C(CCC(=O)O)NS2(=O)=O |  | 47 | 41 | 21 | inhibition [7]: Active
15 | Nc1ccc(Cc2ccc(N)c(C(=O)O)c2)cc1C(=O)O | 52 |  |  |  | pIC50 [1]: 4.62; inhibition [2]: Active
16 | Nc1ccc(-c2ccc(Nc3cc(S(=O)(=O)O)c(N)c4c3C(=O)c3ccccc3C4=O)cc2)c(S(=O)(=O)O)c1 |  | 49 | 89 | 72 | 

Row | SMILES | inhibition [3] [%] | inhibition [4] [%] | inhibition [5] [%] | inhibition [6] [%] | further results
17 | O=C(O)c1ccccc1C(=O)c1ccc(O)c([N+](=O)[O-])c1 | 13 |  |  |  | 
18 | O=C(O)c1cccc(F)c1C(=O)c1ccc2ccccc2c1 | 34 |  |  |  | 
19 | CC1=NN(c2ccc(S(=O)(=O)O)cc2)C(=O)/C1=C/c1ccc(Cl)cc1 |  | 54 | 46 | 17 | inhibition [7]: Active
20 | O=C1C=C(Nc2nc(O)cc(C(=O)O)n2)c2ccccc2C1=O | 60 |  |  |  | inhibition [8]: Active
21 | O=C(O)c1ccccc1C(=O)c1cccc([N+](=O)[O-])c1 | 17 |  |  |  | 
22 | O=C1C=C(Nc2nc(C(=O)O)cc(=O)[nH]2)c2ccccc2C1=O |  |  |  |  | pIC50 [1]: 5.00
23 | COc1ccc(Cc2ccc3[nH]c(=O)cc(C)c3c2)cc1S(=O)(=O)O |  |  |  |  | pKi [9]: 4.08; pIC50 [10]: 4.07; pKi [11]: 3.69; pIC50 [1]: 3.88
24 | O=C(O)c1cccc(Oc2ccc(C(=O)O)c([N+](=O)[O-])c2)c1 | 37 |  |  |  | 
25 | CC(=O)c1ccc(C(=O)c2ccccc2C(=O)O)cc1 | 20 |  |  |  | 
26 | O=C(O)C1CCCN1Cc1c[nH]c2ccccc12 (stereo unspecified) |  | 45 | 37 | 39 | 
27 | Nc1ccc(C(=O)O)cc1S(=O)(=O)c1cc(C(=O)O)ccc1N | 62 |  |  |  | pIC50 [1]: 4.70; inhibition [2]: Active
28 | CC1C2C=CC1C(c1c3ccc(=O)c(O)c-3oc3c(O)c(O)ccc13)C2C(=O)O (stereo unspecified) |  | 98 | 98 | 98 | inhibition [12]: Active
29 | O=C(O)c1ccccc1C(=O)c1cccc2ccccc12 | 41 |  |  |  | 
30 | O=C(Nc1ccc2ncccc2c1)Nc1ccc2ncccc2c1 |  | 48 | 32 | 47 | inhibition [7]: Active
31 | O=C(O)c1ccccc1C(=O)c1ccc(Cl)c([N+](=O)[O-])c1 | 13 |  |  |  | 
32 | COc1cc(O)c(C(=O)c2ccccc2)cc1S(=O)(=O)O | 49 |  |  |  | 
